Compound activity deposited in PubChem by several laboratories.
This is a sample that favours compounds with a hit; in the whole collection about 2.7% have one here.
RAM inhibit = inhibitors of the yeast RAM network. S. cerevisiae dse1pr::URA3 reporter, 5-FOA growth OD615, 2 d; analog-sensitive cbk1-as2 kinase mutant strain. inhibition, % at 50 µM. 1.8% of 190,000 active. AID 868;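 active = inhibition above a set limit, 3 SD over mean compound inhibition, cut at about 8.4% in these data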;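 also: 0% = DMSO-only wells with no growth and 100% = 10 µM 1-NA-PP1 full growth; inhibition rescues growth on 5-FOA so higher OD means more RAM inhibition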
BB579 growth dn = reduces growth of yeast BB579 in restrictive medium. S. cerevisiae BB579 growth, OD615, 48 h. inhibition, % at 10 µM. 0.51% of 140,000 active;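 active = inhibition above a set limit, 3 SD over the mean compound inhibition, cut at about 44% in these data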
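Test system: DeaD yeast strain BB579 / Buffer or medium: restrictive glucose-based CSMM-D medium / Doses: single 10 µM dose / Schedule: 4 h cell preincubation, 48 h compound exposure, 30 °C humidified / Technique: culture absorbance at 615 nm / Controls: amphotericin B positive control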
sdo1 growth = compounds rescuing growth of sdo1-depleted yeast, bone marrow failure model | AID 817 | S. cerevisiae sdo1-depleted JHY4D growth rescue, OD600 30 h; hits give high values; pdr5 snq2 efflux-pump mutant strain | z-score at 10 µM | 0.21% of 140,000 active;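 active = z-score above 3 at both the 24 hr and the 30 hr optical density reads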;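 also: z-score against mean and SD of all compound wells on the same plate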
Yeast life ext = yeast lifespan extension | AID 775 | S. cerevisiae growth with nicotinamide, OD615; deaD strain in restrictive glucose medium | 0.68% of 130,000 active | inhibition of the nicotinamide effect, % at 10 µM;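 active = inhibition above a set limit, placed 3 SD over the median of all compounds, cut at about 26% in these data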;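 also: 0% = nicotinamide-treated wells and 100% = cells grown without nicotinamide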
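assay system = DeaD-strain S. cerevisiae | measured by = absorbance at 615 nm | probe or stimulus = nicotinamide 1.5 mM | buffer or medium = CSMM-D glucose medium, restrictive | times = 48 h at 30 °C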
* = called active by the depositor; . = not tested or not shown.

SMILES | RAM inhibit | BB579 growth dn | sdo1 growth | Yeast life ext
COc1cc(/C=N/OCC(=O)Nc2cc(C)cc(C)c2)ccc1OCc1ccc(Cl)cc1 | 7 | -1 | 0.4 | -6
Cc1ccc(C)n1-c1nccc(-c2ccco2)n1 | 0 | . | . | .
CCOC(=O)c1cccc(NC(=O)COc2ccc([N+](=O)[O-])cc2)c1 | -1 | -17 | -0.37 | -38
CC(C)COc1ccc(CSCCNC(=S)Nc2ccccc2)cc1 | 9.0* | -5 | -0.71 | -4
CC1/C(=N/O)CC(c2ccccc2)N(C)C1c1ccccc1 (stereo not drawn) | 0 | 88* | -2.5 | .
CCCCN(C)C(=O)c1oc2ccc(S(=O)(=O)N3CCCCCC3)cc2c1C | 9.8* | -23 | -0.63 | 28
O=C(NCCCNCc1ccccc1)c1ccncc1 | 1 | -47 | 0.59 | -2
COC(=O)c1cc(=O)n(Cc2cccs2)c(=Nc2ccc(F)cc2)s1 | 1 | . | . | .
Cc1ccc(C(=O)c2cc([N+](=O)[O-])ccc2N2CCOCC2)cc1C | 1 | -41 | -1.5 | 3
CC(=O)Oc1cc2cccc(OC(C)=O)c(=O)c2c(OC(C)=O)c1OC(C)=O | 1 | . | . | .
COc1ccccc1OCCCn1cc(C#N)c2ccccc21 | 5 | -35 | -1.9 | -28
CC(C)CNC(=O)COC(=O)CCC(=O)c1ccc(Cl)cc1 | 1 | . | . | .
CCN(CC)CCNC(=O)c1ccc(N2CCCCC2)c(NS(=O)(=O)c2ccc(C)cc2)c1 | 0 | -37 | -1.2 | -9
CCN1C(=O)/C(=C/N2CC(C)CC(C)C2)SC1=S (stereo not drawn) | 9.7* | -21 | -0.31 | -15
CCSC1=N/C(=C\c2ccccc2)C(=O)N1c1ccc(OC)cc1 | 10* | . | . | .
O=S(=O)(NC1CCCC1)c1ccc(S(=O)(=O)N(Cc2cccs2)CC2CCCO2)cc1 (stereo not drawn) | 9.6* | -50 | -1.4 | -8
CC(C)c1ccc(/C=C2\SC(N3CCCC3)=NC2=O)cc1 | 4 | -59 | -0.91 | 34*
CC12CCC(C(=O)N3CCCCC3)(CC1=O)C2(C)C (stereo not drawn) | 0 | 3 | -0.13 | -16
CC1=C(C(=O)NCc2ccccc2)C(c2cccs2)NC(=S)N1 (stereo not drawn) | 1 | . | . | .
CCN(CC)S(=O)(=O)c1ccc(C(=O)NC(=S)N(CCC#N)Cc2cccnc2)cc1 | 1 | . | . | .
COc1cc2cc(CN(Cc3cccs3)C(=S)Nc3cccc(C)c3)c(=O)[nH]c2cc1OC | 8.9* | -33 | -1.4 | 7
CC(=O)/C(=N/Nc1cccc(Cl)c1)Sc1nnc(C(O)c2ccccc2)n1-c1ccccc1 (stereo not drawn) | 3 | 4 | 0.16 | 1
CON/C=C(\C=Nc1ccc(Cl)cc1)c1ncc(C(F)(F)F)cc1Cl | 11* | -70 | -0.93 | 7
COc1ccccc1NC(=S)N(Cc1ccco1)Cc1cc2cc(C)c(C)cc2[nH]c1=O | 9.5* | -36 | -1.3 | 6
CCOC(=O)Cc1csc(NC(=S)NC(=O)c2cc(OC)cc(OC)c2)n1 | 1 | . | . | .
SMILES | RAM inhibit | BB579 growth dn | sdo1 growth | Yeast life ext
Cc1nn(C)cc1/C=N/NC(=O)Cn1nccc1C | 2 | -4 | 0.26 | 5
Cc1ncc([N+](=O)[O-])n1CC(=O)Nc1ccc2c(c1)OCO2 | 0 | . | . | .
CCOC(=O)N=Nc1c(O)n(CC)c2ccccc12 | 1 | -37 | 0.14 | -6
COc1ccc(CNC(=O)COC(=O)c2n[nH]c3ccccc23)cc1 | 10* | -28 | 0.57 | -17
O=C(c1cccc(Cl)c1)N1CCC(=O)N(C(COCc2cccc(Cl)c2)Cc2ccccc2)CC1 (stereo not drawn) | 9.5* | -40 | -0.71 | 6
CCOc1ccc(S(=O)(=O)N(C)c2ccc(OCC(=O)NCc3cccnc3)cc2)cc1 | -1 | . | . | .
CCC(C)OC(=O)C1C(c2ccccc2)C(C(=O)O)C1c1ccccc1 (stereo not drawn) | 2 | -10 | -0.9 | 37*
COC(=O)c1ccc(OC)c(CSc2nnc(COc3ccc(Cl)cc3)o2)c1 | 9.7* | -34 | -0.75 | -6
Cc1ccc(-n2ncc3c(NCc4ccc5c(c4)OCO5)ncnc32)c(C)c1 | -1 | -18 | 14* | -5
Cc1cccc(C(=O)NC(=S)NNC(=O)c2ccc(Cl)cc2)c1 | 6 | -9 | -0.59 | 17
COc1ccccc1C(=O)O/N=C(\N)c1ccc(Cl)cc1 | 0 | -21 | -1.7 | -22
O=C(c1ccccc1)c1ccc(OCCO)cc1 | 0 | . | . | .
CCCCOc1ccc(C(=O)Nc2ccc(C)cc2[N+](=O)[O-])cc1 | 9.1* | -1 | 0.71 | -1
Cc1ccccc1-n1cc(C(=O)c2cc(Cl)ccc2O)cc(C#N)c1=O | 0 | -34 | -0.14 | -3
CN(C)S(=O)(=O)Oc1cccc(C(=O)Nc2ccc(Cl)c(Cl)c2)c1 | 9.9* | -22 | -2.3 | -17
O=C(CSc1ccc([N+](=O)[O-])cc1)Nc1cccc(S(=O)(=O)Nc2ccccc2F)c1 | 9.2* | . | . | .
CC(C)(C)c1ccc(C(=O)NC(=S)NNC(=O)c2cccs2)cc1 | 1 | 67* | -1.4 | -5
Cc1ccc(S(=O)(=O)CCSc2nc(C)cc(C(F)(F)F)c2C#N)cc1 | 10* | -7 | -0.27 | .
CCOc1cc(/C=C2/C(=O)ON=C2C)ccc1OCc1ccccc1 | 10.4* | . | . | .
COc1ccc(C(=O)NC(=S)NNC(=O)c2ccc(NC(=O)C(C)C)cc2)cc1 | 6 | -21 | 0.44 | 33*
COc1ccccc1C(=O)Oc1ccc2c(c1)O/C(=C\c1ccncc1)C2=O | 1 | -17 | -0.64 | 47*
CCOc1ccc(/C(O)=C2/C(=O)C(=O)N(c3cc(C)on3)C2c2ccc(C(=O)OC)cc2)cc1 (stereo not drawn) | 2 | -24 | -0.11 | -2
O=C(O)c1ccccc1CSc1ncccc1C(=O)O | 3 | . | . | .
CCC1(c2ccc(Cl)cc2)NC(=S)N(c2ccc(C)cc2)N1 (stereo not drawn) | 0 | -52 | -1.2 | -3
Cc1ccc(C2C(/C=C3/SC(=S)NC3=O)=C(c3cccs3)Oc3ccccc32)cc1 (stereo not drawn) | 10* | -79 | 1.3 | -3
SMILES | RAM inhibit | BB579 growth dn | sdo1 growth | Yeast life ext
CCCOc1ccc(/C(O)=C2/C(=O)C(=O)N(c3cc(C)on3)C2c2ccc(C(=O)OC)cc2)cc1 (stereo not drawn) | 11* | 2 | 0.4 | -28
Cc1ccc(O)c(-c2cc(C(=O)Nc3ccc(S(=O)(=O)Nc4nc(C)cc(C)n4)cc3)[nH]n2)c1 | 7 | -41 | 1.6 | 9
CCc1nnc(N2C(=O)c3ccc(Oc4ccc([N+](=O)[O-])cc4)cc3C2=O)s1 | 1 | -33 | 0.19 | 52*
Cc1cccn2c(=O)c(/C=N/O)c(N3CCOCC3)nc12 | -1 | . | . | .
COC(=O)c1sccc1NC(=O)CSc1cccc(Cl)c1Cl | 8.7* | -51 | -0.51 | -13
CCN1C(=O)/C(=C\c2nc3ccccc3c(=O)n2-c2ccccc2)c2ccccc21 | 9.6* | -69 | -1.4 | 7
Cc1cccc(C(=O)NC(=S)NNC(=O)c2cccs2)c1 | -1 | 49* | -0.32 | 10
